ChEMBL document CHEMBL1649230, “Aryl rhodanines specifically inhibit staphylococcal and enterococcal biofilm formation” (Antimicrob Agents Chemother, 2009)
Values after ≈ are worked out from the molar mass of the structure shown.

Tested on: Staphylococcus aureus
Experiment: Antimicrobial activity against Staphylococcus aureus ATCC 35556 by M7-A7 method
Assay type: functional
How it was run: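 Planktonic MIC by CLSI M7-A7 broth microdilution. Twofold compound dilutions made in DMSO at 50× final concentration and added to plates before inoculation; 2% DMSO final.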

SMILES: O=C(N[C@H](CO)[C@H](O)c1ccc([N+](=O)[O-])cc1)C(Cl)Cl [CHLORAMPHENICOL]
- MIC: 1 µg/mL (≈ 3.09 µM)
